# Source: PubChem BioAssay (several laboratories)
# Only some compounds are listed: those with a hit (about 4.1% of all), similar ones and a draw of the others.
# Efflux pump mplx: antifungal efflux pump inhibition, Nile Red retention | S. cerevisiae Candida pump triplex | inhibition, % at 10 µM | hit rate 0.44% among 330,000 | AID 485275;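 active means plate passing quality check with inhibition over a set limit, or well fluorescence over plate mean plus 4 SD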;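 further: Nile Red retained in pooled yeast measured as flow cytometry median fluorescence; 0% = buffer negative control and 100% = Enniatin B positive control; higher means more Nile Red kept so more efflux inhibition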
# Tb MetRS inh: blocks T. brucei methionyl-tRNA synthetase activity | inhibition, % at 11.9 µM | purified T. brucei MetRS, ATP depletion, Kinase-Glo luminescence | AID 624268 | hit rate 0.4% among 360,000;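 active means inhibition above a per-plate cutoff of the control wells' mean inhibition plus 3 SD, cut at about 5.5% in these data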;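 further: 0% = DMSO wells median and 100% = median of wells with control inhibitor compound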
#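 Test system: purified T. brucei MetRS enzyme. Also added: ATP, methionine and E. coli bulk tRNA substrates. Compound: 11.9 µM single point. Schedule: 15 min enzyme-compound preincubation, 2 h reaction, 10 min detection, 25 °C. Signal: luciferase luminescence of residual ATP, Kinase-Glo. Evaluation: percent inhibition versus plate control medians. Controls: DMSO wells, low control.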
# AHR activator: activates the human aryl hydrocarbon receptor. hit rate 2.5% among 320,000. P35869. AID 2796. activation, % at 5 µM. AHR-responsive luciferase reporter cells, luminescence; in the data active means activation above about 47%;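 further: 0% = vehicle wells and 100% = reference agonist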
# Target sequence (P35869 whole entry, looked up): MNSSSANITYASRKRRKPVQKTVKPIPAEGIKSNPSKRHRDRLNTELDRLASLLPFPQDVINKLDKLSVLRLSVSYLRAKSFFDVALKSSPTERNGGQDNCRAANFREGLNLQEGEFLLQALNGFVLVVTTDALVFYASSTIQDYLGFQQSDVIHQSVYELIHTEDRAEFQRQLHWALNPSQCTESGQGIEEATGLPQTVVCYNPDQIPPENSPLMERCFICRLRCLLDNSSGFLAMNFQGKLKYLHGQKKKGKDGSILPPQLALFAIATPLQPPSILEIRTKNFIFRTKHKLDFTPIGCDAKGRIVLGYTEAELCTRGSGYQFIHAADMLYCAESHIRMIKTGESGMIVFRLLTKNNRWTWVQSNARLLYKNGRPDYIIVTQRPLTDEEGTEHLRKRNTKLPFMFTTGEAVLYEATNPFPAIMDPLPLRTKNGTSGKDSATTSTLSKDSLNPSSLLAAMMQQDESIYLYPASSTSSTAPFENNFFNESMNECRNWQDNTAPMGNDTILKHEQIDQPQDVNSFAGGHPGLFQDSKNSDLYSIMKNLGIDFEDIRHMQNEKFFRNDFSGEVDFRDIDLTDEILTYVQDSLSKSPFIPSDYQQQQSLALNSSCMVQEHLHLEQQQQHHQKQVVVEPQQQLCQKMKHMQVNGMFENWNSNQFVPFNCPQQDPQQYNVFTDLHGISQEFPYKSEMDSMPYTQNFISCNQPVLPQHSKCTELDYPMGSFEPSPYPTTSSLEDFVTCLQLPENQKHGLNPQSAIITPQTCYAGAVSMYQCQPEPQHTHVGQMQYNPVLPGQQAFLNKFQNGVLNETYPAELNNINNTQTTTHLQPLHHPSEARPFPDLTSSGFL
# H9c2 TAG inh: reduces triacylglycerol accumulation in H9c2 cells; Nile Red lipid (TAG) fluorescence; cells loaded with 200 µM oleic acid; AID 651582; inhibition, % at 12.5 µM; hit rate 0.66% among 230,000;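 active means pattern-corrected inhibition of lipid staining of at least 50% with the nuclear-stain viability signal not falling by more than 50%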;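 further: 0% = DMSO wells and 100% = triacsin C control wells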
# SMARCA2 activ: SMARCA2 function activation, primary screen; MG213 cells, MMTV-luciferase reporter, dexamethasone, overnight; activation, % at 9.1 µM; hit rate 1% among 370,000; AID 652017; in the data active means activation above about 7.8%;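 further: 0% = vehicle wells and 100% = reference activator wells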
# SMARCA2 act conf: confirmation of SMARCA2 (BRM) function activators | shares compounds with SMARCA2 activ | MG213 cells, MMTV-luciferase with dexamethasone, luminescence, overnight; MG213 cells expressing E1A, Rb sequestered; DMSO wells 0%, reference activator 100% | activation, % at 9.1 µM | hit rate 30% among 3,500;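 active means activation above its plate's cutoff, the mean activation of tested wells plus 3 SD, cut at about 7.9% in these data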
# GAL4-VP16 Luc: counter-screen for SMARCA2 activators: GAL4-VP16 luciferase reporter activation. shares compounds with SMARCA2 activ. HEK293 GAL4-VP16 pG5luc reporter, luciferase luminescence; scaled: DMSO wells 0%, SAHA wells 100%. activation, % at 9.1 µM. hit rate 41% among 3,500. AID 686939;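 active means activation above the solvent-only control well mean plus 3 SD, averaged across control plates, cut at about 5.2% in these data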
# An asterisk follows results filed as active; nt = not tested or not shown.
SMILES,Efflux pump mplx,Tb MetRS inh,AHR activator,H9c2 TAG inh,SMARCA2 activ,SMARCA2 act conf,GAL4-VP16 Luc
CSc1nc2c([nH]1)c(=S)n(C)c(=O)n2C,nt,0,nt,21,8.4*,9.0*,1
CNC(=S)N(Cc1ccco1)Cc1cc2cc3c(cc2[nH]c1=O)OCCO3,0,0,37,8,0,nt,nt
C=CCn1c(COc2ccccc2)nnc1SCC(=O)c1ccc(-c2ccccc2)cc1,nt,nt,nt,nt,-4,nt,nt
O=C(CCNS(=O)(=O)c1ccc2[nH]c(=O)oc2c1)Nc1ccccc1,0,0,-1,nt,nt,nt,nt
COc1cc(-c2cc(NC=O)c3ncc(-c4ccc(C(C)=O)cc4)n3c2)ccc1O,nt,0,nt,37,14*,21*,5
COc1ccccc1NC(=S)N(Cc1ccco1)Cc1cc2cc(C)c(C)cc2[nH]c1=O,0,-1,12,nt,-3,nt,nt
CCn1c2ccccc2c2nnc(SCc3ccccc3)nc21,0,0,63*,-81,8.2*,-2,-1
O=C(N/N=C/C=C\c1ccccc1[N+](=O)[O-])c1cccnc1,0,0,20,-6,0,nt,nt
C(=C\n1nnc2ccccc21)/c1ccccn1,0,0,44,4,8.7*,8,10*
CCOC(=O)c1cc2sccc2n1CC(=O)C(C)(C)C,0,0,2,3,10*,-4,1
NC(=O)c1sc2nc(-c3ccccc3)ccc2c1N,0,-1,20,-16,8.1*,7,10*
COc1ccc(CC(/C=C/c2ccc(F)cc2)c2ccccc2)cc1 (stereo not drawn),nt,nt,nt,nt,-2,nt,nt
COc1ccc(/C=N/OCC(=O)NCC(C)C)c(OC)c1,0,-1,31,-30,-2,nt,nt
Brc1ccc(-c2nnc(-c3ccc4c(c3)OCO4)o2)o1,0,-2,-1,nt,7,nt,nt
COC(=O)[C@]12CCCCC=C1N(Cc1ccc(OC)cc1)C(=O)[C@@H]2CC(=O)N1CCN(C(=O)C2CC2)CC1,nt,nt,nt,nt,-3,nt,nt
O=C(NN=C1CCCCCC1)c1ccc2c(c1)OCO2,0,0,31,2,10*,3,4
S=C(Nc1ccccc1)Nc1ccccn1,nt,0,nt,12,0,nt,nt
N=c1c2c(-c3ccccc3)c(-c3ccccc3)n(Cc3ccccc3)c2ncn1CCO,0,0,-2,nt,8.7*,2,-2
COc1ccc2[nH]c3c(c2c1)CCN[C@]31C(=O)N(C)c2ccccc21,nt,nt,nt,nt,0,nt,nt
Nc1ncnc2c1ncn2[C@@H]1O[C@H](CO)C[C@H]1O,0,-2,4,68,-3,nt,nt
CC1(C)Cc2c(sc(NC(=O)COc3cccc4ccccc34)c2C#N)C(C)(C)N1,0,-1,9,-32,54*,41*,2
COC(=O)c1cc2c(c3c4cc(OC)ccc4n(S(=O)(=O)c4cccc(C)c4)c13)C(=O)N(Cc1ccccc1OC)C2,nt,nt,nt,nt,-3,nt,nt
O=C(NC(=S)Nc1cccc(O)c1)c1ccco1,0,-1,-1,nt,9.1*,6,7.6*
CCc1ccc2[nH]c(=O)c(CN(CCN(CC)CC)C(=O)Nc3ccccc3OC)cc2c1,0,0,4,26,9.0*,-1,1
Cc1ccc(S(=O)(=O)NNC(=O)c2sccc2-n2cccc2)cc1,0,0,3,6,-2,nt,nt
SMILES,Efflux pump mplx,Tb MetRS inh,AHR activator,H9c2 TAG inh,SMARCA2 activ,SMARCA2 act conf,GAL4-VP16 Luc
COC(=O)Nc1ccc(OCc2ccccc2)cc1,0,-1,-1,nt,14*,18*,5
O=C(CCOc1ccccc1F)N1CCN(c2ccccc2O)CC1,0,-1,0,0,10*,5,9.1*
CCOC(=O)c1cc(-c2ccc(OC(F)F)cc2)nc2nc(SC)[nH]c(=O)c12,0,0,11,14,5,nt,nt
COc1ccc(C(=O)C=Cc2ccc3c(c2)OCO3)cc1OC,nt,0,nt,-16,10*,12*,0
C[C@H]1COc2cc(N3CCCC3)ccc2S(=O)(=O)N1C,nt,nt,nt,nt,-1,nt,nt
CCN(CC)CCC(=O)Nc1cccc2c1C(=O)c1ccccc1C2=O,0,0,12,93*,33*,95*,4
COC(=O)[C@]12C[C@H](CC(=O)NCCC(C)C)C(=O)N(Cc3ccc(Cl)cc3Cl)C1=C[C@H](C(C)(C)C)O[C@@H]2C,nt,nt,nt,nt,-4,nt,nt
COc1ccc(C(=O)CSc2nnc(-c3ccc(C(C)(C)C)cc3)n2C)cc1,nt,nt,nt,nt,-6,nt,nt
COc1cccc(C(=O)N[C@H](C(=O)N2CCC[C@H]2C(=O)NCCc2ccccc2Cl)c2ccccc2)c1,nt,nt,nt,nt,0,nt,nt
COc1ccc(Cc2c(-c3ccc(F)cc3)nc3ccc(C)cn23)c(C)c1,nt,nt,nt,nt,9.6*,2,6.4*
CN[C@H]1C[C@H]2c3cc(-c4ccccc4C)ccc3CCN2C[C@H]1[C@H](C)O,nt,nt,nt,nt,9.6*,-5,-1
N/C(=N\c1nc2ccccc2o1)NC(=O)c1cccc(Cl)c1,0,-1,31,17,1,nt,nt
COC(=O)[C@]12C[C@H](CC(=O)NCc3cccs3)C(=O)N(Cc3ccccc3)C1=C[C@H](C1CCCC1)O[C@@H]2C,nt,nt,nt,nt,-6,nt,nt
N#Cc1cccc(C(=O)N2CCC(Oc3cccnc3)CC2)c1,nt,nt,nt,nt,2,nt,nt
CC(=O)Nc1ccc(C(=O)OCC(=O)N2CCCC2=O)cc1,0,0,1,5,8.9*,0,1
CCOC(=O)CSc1nc(C)c(C(C)=O)cc1C#N,0,1,8,nt,8.2*,2,0
CC(=O)OCCN1C(=O)c2cccc3cc([N+](=O)[O-])cc(c23)C1=O,0,nt,-1,nt,nt,nt,nt
COC(=O)c1ccc2c(c1)C(C)(C)C(/C=C/c1ccc(O)cc1)=[N+]2C,0,-1,12,nt,14*,-16,-2
CC(=O)c1cccc(-c2ccnc3c2CC(C(=O)NCc2ccc(N4CCN(C)CC4)cc2)O3)c1 (stereo not drawn),nt,0,nt,22,8.7*,3,5
O=C(CC(Sc1ccc(Br)cc1)C(=O)O)c1ccc(F)cc1 (stereo not drawn),0,-1,1,nt,8.6*,-1,1
COc1ccc(Br)cc1/C=N/NC(=O)c1ccc(OC)c(OC)c1,0,-1,37,4,-3,nt,nt
C#CCN(C[C@H]1[C@H](OC(=O)NCCCCCC)[C@H](OC(=O)NCCCCCC)CN(C(=O)OC(C)C)N1C(=O)OC(C)C)S(=O)(=O)c1ccc(C)cc1,nt,nt,nt,nt,-1,nt,nt
Cc1cccc(C(=O)O/N=C(\N)c2ccc(Cl)cc2)c1,0,-1,55*,nt,9.0*,8,5
CCc1ccc(NC(=O)c2cnn(-c3ccccc3)c2C)cc1,0,0,-9,nt,5,nt,nt
COC(=O)C1CN(CC(C)C)CCS(=O)(=O)N1Cc1ccc(C(F)(F)F)cc1 (stereo not drawn),nt,nt,nt,nt,-1,nt,nt
C=CCn1c(SCC(=O)Nc2ccc(-c3nc4ccc(C)cc4s3)cc2)nnc1-c1ccncc1,0,0,11,nt,8.9*,5,9.2*
O=C(c1cc2cc(Br)ccc2o1)N1CCN(c2ccccc2)CC1,0,-1,6,-27,8.1*,1,5
